Here are results for eight compounds from ChEMBL document CHEMBL4118203, “Optimized synthesis and antiproliferative activity of desTHPdactylolides” (Bioorg Med Chem, 2018).

Test [1] has as its system PC-3. The experiment in a line: Antiproliferative activity against human PC3 cells after 72 hrs by methylene blue staining based assay. The format is functional, cell-based. The following applies: PC-3, 72 h.
Test [2] in a line: Antiproliferative activity against human PC3/DTX cells after 3 days by WST-1 assay. The format is functional, cell-based. The settings on record: 72 h. Summed up: (§1)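 Docetaxel-resistant lines were derived from DU145 or PC-3 over one year by stepwise-increasing docetaxel, starting at the parental IC50. Cells were kept continuously in docetaxel, with medium changed every 2–3 days. For the assay, cells were plated at 3,200/well and treated with a dose range for 3 days against DMSO vehicle. WST-1 was added for 3 h at 37 °C and absorbance read at 430 nm. IC50 is the mean of at least triplicates.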
On the technique in general: Formazan colour is commonly taken as a measure of viable cells.

The test system of a further test is DU-145. As to the kind of experiment: Antiproliferative activity against docetaxel-sensitive human DU145 cells after 3 days by WST-1 assay. In kind it is functional, cell-based. The following applies: DU-145, 72 h. In a few lines: (§2)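 Cells grown at 37 °C, 5% CO2: PC-3 and LNCaP in RPMI-1640, DU145 in EMEM, each with 10% FBS and 1% penicillin/streptomycin. Plated at 3,200 cells/well and exposed to a range of doses for 3 days, with DMSO vehicle control. WST-1 reagent was then added for 3 h at 37 °C and absorbance read at 430 nm. IC50 is the mean of at least triplicate runs.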

A further test relates to LNCaP. The experiment in a line: Antiproliferative activity against docetaxel-sensitive human LNCAP cells after 3 days by WST-1 assay. In kind it is functional, cell-based. The following applies: 72 h. In a few lines: as §2
Test [3] can be described thus: Antiproliferative activity against human DU145/DTX cells after 3 days by WST-1 assay. The format is functional, cell-based. The following applies: DU-145, 72 h. Summed up:
as §1

Test [4] relates to PC-3. The experiment in a line: Antiproliferative activity against docetaxel-sensitive human PC3 cells after 3 days by WST-1 assay. In kind it is functional, cell-based. The following applies: PC-3, 72 h. Summed up:
as §2

A short description of test [5]: Resistance index, ratio of IC50 for human PC3/DTX cells to IC50 for docetaxel-sensitive human PC3 cells. In kind it is functional.
Test [6] can be described thus: Resistance index, ratio of IC50 for human DU145/DTX cells to IC50 for docetaxel-sensitive human DU145 cells. The format is functional.

Usually IC50 stands for the concentration needed to halve the response being measured. Higher therefore signals weaker potency. In the test on PC-3 [1], `C=C1C[C@H]2C/C=C/C(=O)C/C(C)=C\C=C\C(=O)OC(C=O)C/C(C)=C/[C@@H](C1)O2` (stereo not given in full) yielded an IC50 of 0.75 µM.

`C/C1=C/C=C/C(=O)O[C@@H](CO)C/C(C)=C/COCC/C=C/C(=O)C1`: the IC50 (in test [2]; in the test on DU-145; in the test with LNCaP; in test [3]; in the test with PC-3 [4]) was > 30 µM throughout.

On to `COc1ccc(COC[C@H]2C/C(C)=C/COCC/C=C/C(=O)C/C(C)=C\C=C\C(=O)O2)cc1`, for which the “Ratio IC50” value in test [5] was 0.6; in test [6], 1. The IC50 came to 3.77 µM in test [2]; 3.16 µM in the test on DU-145; 2.85 µM in the test on LNCaP; 3.2 µM in test [3]; 6.31 µM in the test on PC-3 [4].

As for `CC(=O)O[C@@]12CO[C@@H]1C[C@H](O)[C@@]1(C)C(=O)[C@H](O)C3=C(C)[C@@H](OC(=O)[C@H](O)[C@@H](NC(=O)OC(C)(C)C)c4ccccc4)C[C@@](O)([C@@H](OC(=O)c4ccccc4)[C@H]21)C3(C)C` [DOCETAXEL ANHYDROUS], the figures for the “Ratio IC50” value in test [5] and in test [6] were 1232 and 7150, respectively. In addition, the IC50 in test [2] was 2.34 µM; with DU-145, 0.0012 µM; in the test on LNCaP, 0.0002 µM; in test [3] it was 8.58 µM; in the test with PC-3 [4] it was 0.0019 µM.

As for `C/C1=C/C=C/C(=O)O[C@H](CO)C/C(C)=C/COCC/C=C/C(=O)C1`, the “Ratio IC50” value in test [5] was 0.9; in test [6], 0.8. Also, the 50% inhibitory concentration (IC50) in test [2] worked out at 14.4 µM; in the test on DU-145, 17.8 µM; in the test with LNCaP, 19.3 µM; in test [3], 14.1 µM; in the test with PC-3 [4], 16.1 µM; with PC-3 [1], 3.05 µM.

Regarding `C/C1=C/C=C/C(=O)O[C@H](C=O)C/C(C)=C/COCC/C=C/C(=O)C1`, the “Ratio IC50” value in test [5] and in test [6] was 1.3 in each case. Besides, the half-inhibitory concentration (IC50) in test [2] came to 15.4 µM; in the test with DU-145, 11.6 µM; in the test with LNCaP it was 13.5 µM; in test [3], 15.3 µM; in the test with PC-3 [4], 11.9 µM; with PC-3 [1], 4.02 µM.

Regarding `COc1ccc(COC[C@@H]2C/C(C)=C/COCC/C=C/C(=O)C/C(C)=C\C=C\C(=O)O2)cc1`, the “Ratio IC50” value in test [5] is on record as >2.6; in test [6] it was >2.2. The IC50 in test [2] was > 20 µM; with DU-145, 9.21 µM; with LNCaP it was 8.27 µM; in test [3], > 20 µM; in the test on PC-3 [4] it was 7.66 µM.

With `C/C1=C/C=C/C(=O)O[C@@H](C=O)C/C(C)=C/COCC/C=C/C(=O)C1`, the results for the “Ratio IC50” value in test [5] and in test [6] were 0.8 and 1.5, respectively. The IC50 in test [2] is 4.41 µM; in the test on DU-145 it was 5.41 µM; in the test on LNCaP it was 3.22 µM; in test [3], 8.03 µM; with PC-3 [4], 5.27 µM.
